The target of test [1] is T1, Substance-K receptor (Homo sapiens, UniProt P21452).
T1 sequence (P21452 whole entry): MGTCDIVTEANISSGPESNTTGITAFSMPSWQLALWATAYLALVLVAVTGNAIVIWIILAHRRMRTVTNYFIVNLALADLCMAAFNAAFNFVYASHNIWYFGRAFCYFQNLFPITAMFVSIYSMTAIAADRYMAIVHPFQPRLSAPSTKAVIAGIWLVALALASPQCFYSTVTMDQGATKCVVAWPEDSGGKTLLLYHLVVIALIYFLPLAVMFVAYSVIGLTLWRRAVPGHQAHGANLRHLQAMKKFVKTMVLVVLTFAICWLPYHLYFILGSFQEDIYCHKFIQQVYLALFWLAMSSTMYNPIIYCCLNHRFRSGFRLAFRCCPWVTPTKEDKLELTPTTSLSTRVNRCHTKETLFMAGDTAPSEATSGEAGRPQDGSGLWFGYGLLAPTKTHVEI
Put plainly: (§1) Compound was evaluated for Kd value against [3H]-SR- 48968 on the Tyr206Ala mutated human NK-2 receptor.

For test [2], the target named is T2, Substance-K receptor (Homo sapiens, UniProt P21452, Y206F).
T2 sequence (P21452 whole entry): T1 sequence (P21452 whole entry)
Description: Compound was evaluated for Kd value against [125I]-NKA on the Tyr206Phe mutated human NK-2 receptor.

For test [3], the target named is T3, Substance-K receptor (Homo sapiens, UniProt P21452, Y266F).
T3 sequence (P21452 whole entry): T1 sequence (P21452 whole entry)
Description: Compound was evaluated for Kd value against [3H]-SR- 48968 on the Tyr266Phe mutated human NK-2 receptor.

The target in test [4] is T3, Substance-K receptor. Put plainly: Compound was evaluated for Kd value against [125I]NKA on the Tyr266Phe mutated human NK-2 receptor.
Test [5] concerns the target T4, Substance-K receptor (Homo sapiens, UniProt P21452, F270A).
T4 sequence (P21452 whole entry): T1 sequence (P21452 whole entry)
Put plainly: Compound was evaluated for Kd value against [3H]-SR- 48968 on the Phe270Ala mutated human NK-2 receptor.

Test [6] has as its target T2, Substance-K receptor. Description: Compound was evaluated for Kd value against [3H]-SR- 48968 on the Tyr206Phe mutated human NK-2 receptor.
Test [7] concerns the target T1, Substance-K receptor. Description: Compound was evaluated for Kd value against [3H]-SR- 48968 on the Wild-type tachykinin receptor 2.
Test [8] has as its target T1, Substance-K receptor. Description: Compound was evaluated for Kd value against [125I]NKA on the Wild-type tachykinin receptor 2.
The target in test [9] is T5, Substance-K receptor (Homo sapiens, UniProt P21452, Y206A).
T5 sequence (P21452 whole entry): T1 sequence (P21452 whole entry)
The test is described as §1.

The target in test [10] is T2, Substance-K receptor. Description: Compound was evaluated for Kd value against [125I]NKA on the Tyr206Phe mutated human NK-2 receptor. The gist of the method:
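Human NK-2 receptor carrying the point mutation, transfected into CHO cells. Radioligand binding with [125I]NKA.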

Experimental findings from BindingDB's records for doi:10.1021/jm0010217 (Menarini Ricerche, 2000) are described below.

Bridge positions count the residues as written; N and C are the ends. Square brackets hold non-standard residues; d marks the D form. Peptide text beside a SMILES is read from it. * marks the point of attachment. NH(β-GlcNAc) = CC(=O)N[C@@H]1[C@@H](O)[C@H](O)[C@@H](CO)O[C@H]1N*; Dap = NC[C@H](N)C(=O)O

As a reminder, the Kd is the constant that tells how readily two partners part at equilibrium. `CC(=O)N[C@@H]1[C@@H](O)[C@H](O)[C@@H](CO)O[C@H]1NC(=O)C[C@@H]1NC(=O)[C@H](CC(C)C)NC(=O)[C@@H]2CNC(=O)C[C@H](NC1=O)C(=O)N[C@@H](Cc1c[nH]c3ccccc13)C(=O)N[C@@H](Cc1ccccc1)C(=O)N2` (cyclo(D(NH(β-GlcNAc))DWF[Dap]L); lactam 2-5): the Kd in test [1] was over 1000 nM; in test [2], 3.1 nM; in [3], 48 nM; in test [4] it was 26 nM; in test [5] it was 291 nM; in [6], 1.9 nM. The dissociation constant Kd amounted to 4.4 nM in test [7] and 2.1 nM in test [8].
In the case of `O=C1CCC(=O)N[C@@H](Cc2c[nH]c3ccccc23)C(=O)N[C@@H](Cc2ccccc2)C(=O)N[C@H](Cc2ccccc2)CN1` [MEN-11558], the Kd amounted to 1960 nM in test [9]; 48 nM in test [3]; 34 nM in test [4]; 208 nM in test [5]; 1.3 nM in [6]; 3.6 nM in [10]. Further, the equilibrium dissociation constant (Kd) in [7] came to 10 nM; in test [8], 2.7 nM.
